Compound activity from PubChem.
An excerpt weighted towards active compounds, which were near 2.6% of everything screened.
MT stabilizer – microtubule stabilizers in HeLa cells, primary screen, imaging, high-content imaging; HeLa tubulin immunostaining HCS, 24 h; share of cells brighter than vehicle mean+2SD; % tubulin-high responders, % at 10 µM; 0.83% of 200,000 active;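 active = plate Z-score above 3 for both tubulin-high and condensed-nucleus cell shares, with cell loss under 80%, at 10 µM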;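 also: anti alpha tubulin signal scored within the nucleus-defined area of each cell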
bCat nuc transl – modulators of beta-catenin nuclear translocation, primary screen, imaging, HeLa cells, immunofluorescence, high-content | nuclear translocation activity, % at 5 µM | 0.3% of 190,000 active;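 active = nuclear translocation activity above 50% at 5 µM, with a well cell count of 50 or more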;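 also: per-cell ratio of nuclear to cytoplasmic median beta-catenin stain intensity; plate controls were DMSO negative control for no effect and GSK-3 inhibitor IX positive control for full effect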
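System: Human HeLa cells, endogenous beta-catenin | Compound dosing: 5 µM primary, 0.02–20 µM confirmation | Timing: 24 h compound exposure at 37°C, 5% CO2 | Measured by: Fluorescence imaging of beta-catenin antibody stain plus DAPI | Read-out basis: % activation of per-cell nuclear versus cytoplasmic median beta-catenin signal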
NPY1 pot ag – NPY-Y1 receptor potentiators or agonists, primary screen, cell-based | NPY-Y1 expressing cells, potentiator/agonist activation | activation, % at 3.6 µM | 0.37% of 220,000 active | AID 1304, 2008; in the data active = activation above about 33%, passing the limit was not always enough;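 also: cells stimulated with NPY at EC10 then isoproterenol at EC100; 0% = low agonist plus stimulus and 100% = saturating agonist plus stimulus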
Target sequence (P25929 whole entry, looked up): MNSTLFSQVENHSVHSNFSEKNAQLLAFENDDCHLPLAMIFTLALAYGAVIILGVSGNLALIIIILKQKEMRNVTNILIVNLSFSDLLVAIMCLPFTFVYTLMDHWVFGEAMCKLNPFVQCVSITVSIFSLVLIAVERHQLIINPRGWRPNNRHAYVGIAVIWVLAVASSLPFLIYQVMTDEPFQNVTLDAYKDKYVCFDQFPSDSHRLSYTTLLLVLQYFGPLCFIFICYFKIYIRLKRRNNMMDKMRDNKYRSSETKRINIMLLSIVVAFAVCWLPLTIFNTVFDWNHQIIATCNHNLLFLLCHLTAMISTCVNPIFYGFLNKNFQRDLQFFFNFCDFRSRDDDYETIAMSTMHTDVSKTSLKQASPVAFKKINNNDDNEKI
NPY-Y2 PAM-ag – NPY-Y2 potentiators or agonists, primary screen, cell-based; Neuropeptide Y receptor type 2 (Homo sapiens), P49146; cells expressing NPY-Y2, potentiator/agonist read-out; activation, % at 3.6 µM; AID 1359, 2008; 0.45% of 220,000 active; in the data active = activation above about 27%;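 also: cells stimulated with NPY near EC25 plus isoproterenol at EC100; 0% = vehicle plus submaximal agonist and 100% = vehicle plus saturating agonist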
NPY Y1 blocker – NPY-Y1 receptor antagonists, primary screen, cell-based; Neuropeptide Y receptor type 1 (Homo sapiens), P25929; HEK293-CNG Y1 cells, membrane potential fluorescence; NPY at EC95, then isoproterenol; AID 1040, 2008; inhibition, % at 3.6 µM; 1% of 200,000 active;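 active = inhibition above the campaign mean inhibition of all tested compounds plus 3 SD, cut at about 20% in these data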;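 also: 0% = DMSO wells given NPY plus isoproterenol and 100% = isoproterenol alone without NPY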
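Assay system: HEK293 cells with Y1 receptor plus CNG channel | Probe or stimulus: NPY (25 nM), isoproterenol (1 µM), Ro 20-1724 (25 µM) | Timing: Compound incubation 1 h at room temperature, readout 45 min post-stimulation | Measured by: Membrane-potential fluorescent dye readout | Benchmarks: High control isoproterenol alone, low control NPY with isoproterenol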
NPY-Y2 antag – NPY-Y2 receptor antagonists, primary screen, cell-based; Neuropeptide Y receptor type 2 (Homo sapiens), P49146; NPY-Y2 expressing cells, antagonist mode; inhibition, % at 2.7 µM; 0.99% of 140,000 active; AID 793, 2007; in the data active = inhibition above about 17%;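 also: 0% = vehicle with agonist challenge and 100% = reference antagonist with challenge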
NPY1 antag ctr – NPY-Y1 receptor antagonists, selectivity check, counter-screen for NPY-Y2 antagonist project, cell-based; shares compounds with NPY-Y2 antag; cell-based NPY-Y1 antagonism counterscreen; inhibition, % at 3.6 µM; 19% of 710 active; AID 1256, 2008; in the data active = inhibition above about 20%;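 also: cells challenged with NPY then isoproterenol with cAMP sensed through a CNG channel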
NPY2 antag conf – NPY-Y2 receptor antagonists, retest of hits, confirmation, HEK293-CNG cells, membrane potential fluorescence, triplicate | inhibition, % at 2.8 µM | HEK293 NPY-Y2 CNG channel | 32% of 710 active | AID 1257, 2008 | shares compounds with NPY-Y2 antag;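 active = mean inhibition of triplicate wells above the hit cutoff set in the primary screen, cut at about 17% in these data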;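 also: 0% = DMSO with NPY challenge and 100% = BIIE0246 high control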
Numbers without * were called inactive; . = not tested or not shown.

SMILES | MT stabilizer | bCat nuc transl | NPY1 pot ag | NPY-Y2 PAM-ag | NPY Y1 blocker | NPY-Y2 antag | NPY1 antag ctr | NPY2 antag conf
O=C(Nc1cccn(Cc2c(Cl)cccc2Cl)c1=O)c1ccccc1Cl | 3 | -1 | -21 | -6 | 8 | 23* | 12 | 6
CC(C)(C)NCc1cc(Br)ccc1OCc1cccs1 | 4 | 1 | 18 | 29 | 16 | 20* | 5 | 4
COc1ccc(OC)c(-c2cc(C(=O)N3CCCc4ccccc43)no2)c1 | 7 | . | -33 | -31 | 19 | 17* | 10 | 5
O=C(NCc1ccccc1)C(=O)Nc1nccs1 | 3 | 1 | -2 | -2 | 1 | . | . | .
Cc1ccc(CSCCNC(=O)c2ccc(N(C)S(=O)(=O)c3ccccc3)cc2)cc1 | 4 | 2 | -36 | -26 | 5 | 18* | 10 | 15
CC[n+]1c(/C=C(\C)OC)sc2ccccc21 | 3 | 0 | 4 | -8 | 0 | . | . | .
COc1cc(-c2cc(C(=O)Nc3c(Cl)cc(Cl)cc3Cl)c3ccccc3n2)cc(OC)c1OC | 7 | . | -34 | -24 | 0 | 40* | 49* | 73*
O=C(C1CCC1)N1CCc2cc(S(=O)(=O)Nc3ccc4c(c3)OCO4)ccc21 | 3 | 1 | -36 | 5 | 6 | 19* | 5 | 7
O=C(Nc1ccc(N2CCOCC2)cc1)c1ccc(Cl)nc1 | 3 | -3 | -3 | -4 | 6 | -2 | . | .
COc1ccc(C(CCNC(C)c2ccccc2)C(C)C)cc1 (centres undefined) | . | -4 | 4 | 0 | . | . | . | .
O=C(CC(Nc1ccc(F)cc1)C(=O)OCC(=O)c1cccs1)c1ccccc1 (centres undefined) | 4 | -2 | -15 | -9 | 8 | 2 | . | .
CCN1c2ccccc2-c2nc3ccccc3n2C1c1ccco1 (centres undefined) | 3 | 2 | 4 | -4 | 12 | 19* | 16 | 7
CCOc1ccccc1Cn1c(=O)oc2ccc(C)cc21 | 2 | 0 | -24 | -13 | 19 | 8 | . | .
COCCOC(=O)c1c(C)oc2ccc(O)c(CN3CCC(C)CC3)c12 | 3 | -1 | -15 | -8 | 15 | 13 | . | .
COc1cc(C)c(C(C)C)cc1S(=O)(=O)N1CCN(C)CC1 | 3 | -1 | 7 | 17 | -1 | -1 | . | .
CCNC(=O)OCc1cn(-c2ccccc2)nn1 | 3 | 0 | 1 | 2 | -1 | . | . | .
O=c1c2ccccc2nnn1CSc1ccccc1 | 4 | -2 | 13 | 0 | 1 | 24* | 6 | 2
COC(=O)c1ccccc1NC(=O)Cn1c(-c2nonc2N)nc2ccccc21 | 19* | 27 | -43 | -13 | 20 | 39* | 19 | 24*
CN(C)CCCNS(=O)(=O)c1ccc(N2CCC(c3ccc(Cl)cc3)=N2)cc1 | 2 | 73* | 3 | 7 | 0 | 18* | 6 | 14
COc1ccccc1C(=O)Nc1onc(C)c1C#N | 2 | 0 | 20 | 14 | 2 | . | . | .
CCCCC(=O)N/N=C(/C)C1=C(C)C(C)(C)OC1=O | 6 | -2 | 6 | 8 | -2 | . | . | .
COc1ccc2nc(N/C(N)=N/C(=S)Nc3cccc(C)c3)nc(C)c2c1 | 1 | -2 | -26 | -5 | 7 | 6 | . | .
CCN(CC)C(=O)CSc1nc(-c2cccs2)cc(-c2cccs2)c1C#N | 3 | 10 | -35 | 5 | 5 | 18* | 16 | 13
COCCCNCCOc1ccccc1-c1ccccc1 | 2 | -3 | -21 | 4 | 7 | 14 | . | .
CCOC(=O)C1CCCN(Cc2ccccc2C)C1 (centres undefined) | 4 | 1 | 9 | 1 | 1 | 17* | 0 | 0
SMILES | MT stabilizer | bCat nuc transl | NPY1 pot ag | NPY-Y2 PAM-ag | NPY Y1 blocker | NPY-Y2 antag | NPY1 antag ctr | NPY2 antag conf
CCOc1ccc(NC2c3ccccc3C(=O)N2Cc2ccco2)cc1 (centres undefined) | 2 | -2 | 10 | 18 | -4 | 3 | . | .
CN1CCN(c2ccccc2NC(=O)c2ccc(-c3ccc(Cl)cc3Cl)o2)CC1 | 2 | . | -66 | -9 | 8 | 17* | 12 | 25*
Clc1ccc(OCCOCCOc2cccc3cccnc23)c(Br)c1 | 2 | 1 | -66 | -17 | 1 | 18* | 24* | 53*
OC[C@H]1O[C@@H](n2cnc3c(Nc4ccccc4)ncnc32)[C@H](O)[C@@H]1O | 3 | . | -72 | -20 | 14 | 22* | 11 | 49*
CC(C)CCOc1ccc(C2=NNC(=O)CC2)cc1 | 5 | 2 | -53 | -16 | 15 | 42* | 20* | 41*
CCCSc1cc(=O)n(-c2ccccc2)nc1C(=O)OCC | 2 | 0 | -8 | 7 | 3 | 19* | 2 | 1
NC(=O)CSc1nnc(Cc2ccc3c(c2)OCO3)o1 | 5 | 0 | -11 | -4 | 2 | . | . | .
CN=C1CC(C)(C)CC(=O)/C1=C(/O)CCCN1C(=O)c2ccccc2C1=O | 3 | 0 | -2 | 7 | 5 | . | . | .
CC1(C)Cc2nc3sc4c(=O)n(CC(N)=O)cnc4c3cc2CO1 | 2 | -2 | 15 | -10 | 6 | 0 | . | .
CC1(CCc2ccccc2)NC(=O)N(CC(=O)Nc2ccc(S(N)(=O)=O)cc2)C1=O (centres undefined) | 5 | 1 | 1 | 5 | -3 | . | . | .
COc1ccc(O[C@H]2C=C[C@@H](c3ccccc3)O[C@@H]2COC(=O)CC/C(C)=N/O[C@@H](C)CN2CCCCc3nc(C)c(C)cc32)cc1 | 3 | . | 4 | -2 | -1 | 15 | . | .
Cc1ccc(NC(=S)NCc2ccc3c(c2)OCO3)c(C)c1 | 4 | 1 | -9 | -20 | 6 | 21* | 7 | 10
O=S(=O)(Nc1ncn[nH]1)c1ccc(Cl)cc1 | 1 | -1 | 1 | 2 | -3 | 3 | . | .
Cc1ccc(-c2nnc3sc(C4COc5ccccc5O4)nn23)cc1 (centres undefined) | 2 | -1 | 6 | 0 | 1 | 18* | 19 | 15
